Experiments:
Coagulation factor XI [1] = molecular target: T1, Coagulation factor XI (Homo sapiens, UniProt P03951); assay: Binding affinity to coagulation factor 11a (unknown origin) assessed as inhibition constant using (p-Glu-Pro-Arg-pNa,HCl) as substrate preincubated for 5 mins followed by substrate addition and measured after 10 mins
Coagulation factor XI [2] = molecular target: T1, Coagulation factor XI; assay: Inhibition of coagulation factor 11a (unknown origin) at 100 uM using (p-Glu-Pro-Arg-pNa,HCl) as substrate preincubated for 5 mins followed by substrate addition and measured after 10 mins relative to control; settings: time 15.0 min
Oryctolagus cuniculus [3] = assay: Antithrombotic activity in New Zealand White rabbit model of AV-shunt induced thrombosis assessed as reduction in thrombosis weight by measuring inhibition of thrombosis formation at 0.5 mg/kg, administered as iv bolus dose and subsequently followed by 0.8 mg/kg/hr as iv infusion relative to control; assay type: functional
Method in brief: (§1)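 Male New Zealand White rabbits under urethane anesthesia (1.25 g/kg). A control-period AV shunt gave the baseline thrombus wet weight, found by subtraction. The compound in saline vehicle was then given as an IV bolus followed by continuous IV infusion via the jugular vein. A new AV shunt ran for 40 min. Result is % inhibition of thrombus formation, treatment versus control period. Three rabbits per group.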

Coagulation factor VII = molecular target: T2, Coagulation factor VII (Homo sapiens, UniProt P08709); assay: Binding affinity to coagulation factor 7a (unknown origin) assessed as inhibition constant using CH3SO2-D-CHA-But-Arg-pNA,ACOH as substrate preincubated for 10 mins followed by substrate addition and further incubated for 10 mins
T2 sequence (P08709 whole entry): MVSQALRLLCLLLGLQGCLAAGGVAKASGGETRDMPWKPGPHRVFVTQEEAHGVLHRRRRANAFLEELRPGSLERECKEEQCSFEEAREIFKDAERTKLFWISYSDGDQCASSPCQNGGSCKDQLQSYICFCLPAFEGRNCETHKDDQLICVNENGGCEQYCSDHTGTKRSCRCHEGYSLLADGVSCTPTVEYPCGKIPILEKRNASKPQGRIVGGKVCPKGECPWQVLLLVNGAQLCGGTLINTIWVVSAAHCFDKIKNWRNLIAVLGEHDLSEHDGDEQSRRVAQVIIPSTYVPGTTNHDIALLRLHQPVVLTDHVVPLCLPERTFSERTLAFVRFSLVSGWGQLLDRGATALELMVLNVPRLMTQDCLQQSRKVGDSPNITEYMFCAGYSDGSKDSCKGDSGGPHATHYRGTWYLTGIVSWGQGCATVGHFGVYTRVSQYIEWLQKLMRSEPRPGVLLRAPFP
Method in brief: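 FVIIa was preincubated with compound or blank buffer at 37 °C for 10 min. Chromogenic substrate was added and absorbance read at 405 nm. Compounds came from DMSO stocks (10 mM) diluted in assay buffer. IC50 was derived from a concentration range.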

Coagulation factor X = Coagulation factor X (Homo sapiens, UniProt P00742); assay: Binding affinity to coagulation factor 10a (unknown origin) assessed as inhibition constant using CH3OCO-D-CHA-Gly-Arg-pNA,ACOH as substrate preincubated for 10 mins followed by substrate addition
Method in brief: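 FXa was preincubated with compound or blank buffer at 25 °C for 10 min. Chromogenic substrate was added and absorbance read at 405 nm. Compounds came from DMSO stocks (10 mM) diluted in assay buffer. IC50 was derived from a concentration range.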

[4] = Binding affinity to thrombin (unknown origin) assessed as inhibition constant using H-D-Phe-Pip-Arg-pNA,2HCl as substrate preincubated for 10 mins followed by substrate addition; design: species or system Homo sapiens
Method in brief: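 Thrombin was preincubated with compound or blank buffer at 25 °C for 10 min. Chromogenic substrate was added and absorbance read at 405 nm. Compounds came from DMSO stocks (10 mM) diluted in assay buffer. IC50 was derived from a concentration range.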

Homo sapiens [5] = species on record: Homo sapiens; assay: Selectivity ratio of Ki for coagulation factor 7a (unknown origin) to Ki for coagulation factor 11a (unknown origin)
Homo sapiens [6] = species on record: Homo sapiens; assay: Selectivity ratio of Ki for coagulation factor 10a (unknown origin) to Ki for coagulation factor 11a (unknown origin)
Homo sapiens [7] = species on record: Homo sapiens; assay: Selectivity ratio of Ki for thrombin (unknown origin) to Ki for coagulation factor 11a (unknown origin)
Homo sapiens [8] = species on record: Homo sapiens; assay: Selectivity ratio of Ki for plasma kallikrein (unknown origin) to Ki for coagulation factor 11a (unknown origin)
Homo sapiens [9] = species on record: Homo sapiens; assay: Competitive inhibition of coagulation factor 11a (unknown origin) assessed as Km at 0.005 uM using varying levels (p-Glu-Pro-Arg-pNa,HCl) as substrate by Lineweaver-Burk plot analysis
Method in brief: (§2)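 Same FXIa assay (37 °C, 5 min preincubation, 405 nm read), run at four substrate levels with final concentrations of 42.5, 85, 170 and 340. Km and Vmax were taken from a Lineweaver-Burk plot using the Michaelis-Menten relationship.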

Homo sapiens [10] = species on record: Homo sapiens; assay: Competitive inhibition of coagulation factor 11a (unknown origin) assessed as Km at 0.01 uM using varying levels (p-Glu-Pro-Arg-pNa,HCl) as substrate by Lineweaver-Burk plot analysis; method in brief: as §2
Homo sapiens [11] = species on record: Homo sapiens; assay: Competitive inhibition of coagulation factor 11a (unknown origin) assessed as Km at 0.02 uM using varying levels (p-Glu-Pro-Arg-pNa,HCl) as substrate by Lineweaver-Burk plot analysis; method in brief: as §2
Homo sapiens [12] = species on record: Homo sapiens; assay: Competitive inhibition of coagulation factor 11a (unknown origin) assessed as Km at 0.04 uM using varying levels (p-Glu-Pro-Arg-pNa,HCl) as substrate by Lineweaver-Burk plot analysis; method in brief: as §2
Homo sapiens [13] = species on record: Homo sapiens; assay: Competitive inhibition of coagulation factor 11a (unknown origin) assessed as Vmax at 0.005 to 0.04 uM using varying levels (p-Glu-Pro-Arg-pNa,HCl) as substrate by Lineweaver-Burk plot analysis; settings: dose 0.005-0.04 µM; method in brief: as §2
Homo sapiens [14] = species on record: Homo sapiens; assay: Competitive inhibition of coagulation factor 11a (unknown origin) using varying levels (p-Glu-Pro-Arg-pNa,HCl) as substrate by Lineweaver-Burk plot analysis; settings: dose 0.005-0.04 µM; method in brief: as §2
Oryctolagus cuniculus [15] = assay: Antithrombotic activity in New Zealand White rabbit model of AV-shunt induced thrombosis assessed as reduction in thrombosis weight by measuring inhibition of thrombosis formation at 2.5 mg/kg, administered as iv bolus dose and subsequently followed by 4 mg/kg/hr as iv infusion relative to control; assay type: functional; method in brief: as §1
Oryctolagus cuniculus [16] = assay: Antithrombotic activity in New Zealand White rabbit model of AV-shunt induced thrombosis assessed as reduction in thrombosis weight by measuring inhibition of thrombosis formation at 5 mg/kg, administered as iv bolus dose and subsequently followed by 8 mg/kg/hr as iv infusion relative to control; assay type: functional; method in brief: as §1
Plasma kallikrein = Plasma kallikrein (Homo sapiens, UniProt P03952); assay: Binding affinity to plasma kallikrein (unknown origin) assessed as inhibition constant using D-Pro-Phe,Arg,pNa,2HCl as substrate preincubated for 15 mins followed by substrate addition
Sequence of Plasma kallikrein (P03952 20-390 limits assumed): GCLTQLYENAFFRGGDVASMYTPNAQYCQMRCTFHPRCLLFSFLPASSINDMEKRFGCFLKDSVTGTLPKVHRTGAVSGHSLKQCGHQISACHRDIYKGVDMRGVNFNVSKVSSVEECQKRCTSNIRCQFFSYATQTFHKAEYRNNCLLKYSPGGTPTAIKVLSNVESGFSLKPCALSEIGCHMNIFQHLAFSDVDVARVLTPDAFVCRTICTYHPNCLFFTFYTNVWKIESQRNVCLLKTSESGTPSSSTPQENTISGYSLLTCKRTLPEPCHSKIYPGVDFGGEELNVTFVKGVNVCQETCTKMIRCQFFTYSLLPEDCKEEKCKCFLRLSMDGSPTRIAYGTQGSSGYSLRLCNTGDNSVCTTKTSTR
Sequence of Plasma kallikrein (P03952 391-638 limits assumed): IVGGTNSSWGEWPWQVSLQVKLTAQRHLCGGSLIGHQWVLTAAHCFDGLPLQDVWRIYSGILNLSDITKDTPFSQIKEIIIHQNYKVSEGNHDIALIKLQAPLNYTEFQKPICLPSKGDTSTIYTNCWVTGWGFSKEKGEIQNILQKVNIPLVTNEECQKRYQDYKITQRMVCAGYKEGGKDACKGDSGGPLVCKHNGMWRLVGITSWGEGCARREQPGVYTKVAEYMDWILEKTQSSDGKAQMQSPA

T1 sequence (P03951 19-387 limits assumed): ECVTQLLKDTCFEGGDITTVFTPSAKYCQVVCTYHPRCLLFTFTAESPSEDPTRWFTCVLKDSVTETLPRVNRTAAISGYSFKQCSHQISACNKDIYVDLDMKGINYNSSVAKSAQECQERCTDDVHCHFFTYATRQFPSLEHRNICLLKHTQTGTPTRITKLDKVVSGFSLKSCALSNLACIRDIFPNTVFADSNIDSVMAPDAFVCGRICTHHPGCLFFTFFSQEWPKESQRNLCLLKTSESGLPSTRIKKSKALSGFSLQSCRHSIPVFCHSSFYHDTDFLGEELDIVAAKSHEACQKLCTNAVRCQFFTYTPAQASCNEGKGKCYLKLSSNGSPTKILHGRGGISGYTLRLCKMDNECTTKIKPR
T1 sequence (P03951 388-625 limits assumed): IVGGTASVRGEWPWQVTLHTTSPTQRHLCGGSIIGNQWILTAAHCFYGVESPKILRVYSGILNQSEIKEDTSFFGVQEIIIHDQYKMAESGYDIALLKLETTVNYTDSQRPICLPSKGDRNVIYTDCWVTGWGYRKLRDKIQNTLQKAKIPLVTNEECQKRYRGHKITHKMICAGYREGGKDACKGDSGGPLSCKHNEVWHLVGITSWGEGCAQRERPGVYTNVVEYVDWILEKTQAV
Sequence of Coagulation factor X (P00742 41-179 limits assumed): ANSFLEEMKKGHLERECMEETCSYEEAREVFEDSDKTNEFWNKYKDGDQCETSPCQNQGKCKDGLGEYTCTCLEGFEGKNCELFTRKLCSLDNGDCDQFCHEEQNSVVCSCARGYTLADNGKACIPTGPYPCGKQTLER
Sequence of Coagulation factor X (P00742 235-488 limits assumed): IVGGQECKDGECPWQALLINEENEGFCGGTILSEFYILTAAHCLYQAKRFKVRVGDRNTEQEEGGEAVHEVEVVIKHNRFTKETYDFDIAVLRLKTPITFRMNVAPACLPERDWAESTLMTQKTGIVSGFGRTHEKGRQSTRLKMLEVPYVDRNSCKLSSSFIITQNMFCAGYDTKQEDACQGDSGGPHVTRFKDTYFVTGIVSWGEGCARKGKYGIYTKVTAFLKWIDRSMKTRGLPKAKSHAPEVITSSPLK

Structure (SMILES): Cc1nc(-c2cccc(Cl)c2F)n(O)c1C(=O)N[C@@H](Cc1ccc(NC(=O)C2CCCCC2)cc1)C(=O)Nc1ccc2[nH]c(C(=O)O)cc2c1
- Ki (Coagulation factor XI [1]): 56.3 nM

Structure (SMILES): COn1c(-c2cccc(Cl)c2F)nc(C)c1C(=O)N[C@@H](Cc1ccccc1)C(=O)Nc1ccc(C(=O)O)cc1
- Ki (Coagulation factor XI [1]): > 100000 nM
- inhibition (Coagulation factor XI [2]): 0%

Structure (SMILES): Cc1nc(-c2cccc(Cl)c2F)n(O)c1C(=O)N[C@@H](Cc1ccc([N+](=O)[O-])cc1)C(=O)Nc1ccc2[nH]c(C(=O)O)cc2c1
- Ki (Coagulation factor XI [1]): 7320 nM

Structure (SMILES): CC#CC(=O)Nc1ccc(C[C@H](NC(=O)c2c(C)nc(-c3cccc(Cl)c3F)n2O)C(=O)Nc2ccc3[nH]c(C(=O)O)cc3c2)cc1
- Ki (Coagulation factor XI [1]): 31 nM

Structure (SMILES): Cc1nc(-c2ccccc2Cl)n(O)c1C(=O)N[C@@H](Cc1ccccc1)C(=O)Nc1ccc(C(=O)O)cc1
- Ki (Coagulation factor XI [1]): > 100000 nM
- inhibition (Coagulation factor XI [2]): 34.1%

Structure (SMILES): Cc1nc(-c2ccc(C#N)cc2)n(O)c1C(=O)N[C@@H](Cc1ccccc1)C(=O)Nc1ccc(C(=O)O)cc1
- Ki (Coagulation factor XI [1]): > 100000 nM
- inhibition (Coagulation factor XI [2]): 0%

Structure (SMILES): C#CC(=O)Nc1ccc(C[C@H](NC(=O)c2c(C)nc(-c3cccc(Cl)c3F)n2O)C(=O)Nc2ccc3[nH]c(C(=O)O)cc3c2)cc1
- Ki (Coagulation factor XI [1]): 53 nM

Structure (SMILES): Cc1nc(-c2cccc(Cl)c2F)n(O)c1C(=O)N[C@@H](Cc1ccccc1)C(=O)Nc1ccc2[nH]c(C(=O)O)cc2c1
- Ki (Coagulation factor XI [1]): 2820 nM

Structure (SMILES): Cc1nc(-c2cccc(Cl)c2F)[nH]c1C(=O)N[C@@H](Cc1ccccc1)C(=O)Nc1ccc(C(=O)O)cc1
- Ki (Coagulation factor XI [1]): 26400 nM

Structure (SMILES): Cc1nc(-c2ccccc2C#N)n(O)c1C(=O)N[C@@H](Cc1ccccc1)C(=O)Nc1ccc(C(=O)O)cc1
- Ki (Coagulation factor XI [1]): 18900 nM
- inhibition (Coagulation factor XI [2]): 16.4%

Structure (SMILES): Cc1nc(-c2cccc(Cl)c2F)n(O)c1C(=O)N[C@@H](Cc1ccc(Br)cc1)C(=O)Nc1ccc2[nH]c(C(=O)O)cc2c1
- Ki (Coagulation factor XI [1]): 962 nM

Structure (SMILES): Cc1nc(-c2cccc(Cl)c2F)n(O)c1C(=O)N[C@@H](Cc1ccc(NC(=O)C(C)C)cc1)C(=O)Nc1ccc2[nH]c(C(=O)O)cc2c1
- Ki (Coagulation factor XI [1]): 156 nM

Structure (SMILES): Cc1nc(-c2ccc(O)c(C#N)c2)n(O)c1C(=O)O
- Ki (Coagulation factor XI [1]): 228000 nM

Structure (SMILES): Cc1nc(-c2cccc(Cl)c2F)n(O)c1C(=O)N[C@@H](Cc1ccc(NC(=O)c2ncccn2)cc1)C(=O)Nc1ccc2[nH]c(C(=O)O)cc2c1
- Ki (Coagulation factor XI [1]): 81.3 nM

Structure (SMILES): Cc1nc(-c2cccc(Cl)c2F)n(O)c1C(=O)N[C@@H](Cc1ccc(F)cc1)C(=O)Nc1ccc2[nH]c(C(=O)O)cc2c1
- Ki (Coagulation factor XI [1]): 486 nM

Structure (SMILES): NC[C@H]1CC[C@H](C(=O)N[C@@H](Cc2ccccc2)c2nc(-c3ccc4c(N)n[nH]c4c3)c(Cl)[nH]2)CC1
- Ki (Coagulation factor XI [1]): 1.5 nM
- inhibition (INH) (Oryctolagus cuniculus [3]): 59.26%

Structure (SMILES): Cc1nc(-c2cccc(Cl)c2F)n(O)c1C(=O)N[C@@H](Cc1ccccc1)C(=O)Nc1ccc(CC(=O)O)cc1
- Ki (Coagulation factor XI [1]): 6860 nM

Structure (SMILES): Cc1nc(-c2cccc(Cl)c2F)n(O)c1C(=O)N[C@@H](Cc1ccc(NC(=O)C2CC2C)cc1)C(=O)Nc1ccc2[nH]c(C(=O)O)cc2c1 (stereo not given in full)
- Ki (Coagulation factor XI [1]): 9 nM
- Ki (Coagulation factor VII): 4190 nM
- Ki (Coagulation factor X): > 8000 nM
- Ki [4]: > 12500 nM
- Ratio Ki (Homo sapiens [5]): > 400
- Ratio Ki (Homo sapiens [6]): > 400
- Ratio Ki (Homo sapiens [7]): > 400
- Ratio Ki (Homo sapiens [8]): 21.3
- Km (Homo sapiens [9]): 45.5 µM
- Km (Homo sapiens [10]): 60.3 µM
- Km (Homo sapiens [11]): 89.9 µM
- Km (Homo sapiens [12]): 128 µM
- Vmax (Homo sapiens [13]): 0.17 µM/min
- inhibition (Homo sapiens [14]): Dose-Dependent Effect
- inhibition (INH) (Oryctolagus cuniculus [3]): 26.8%
- inhibition (INH) (Oryctolagus cuniculus [15]): 42.67%
- inhibition (INH) (Oryctolagus cuniculus [16]): 51.04%
- Ki (Plasma kallikrein): 192 nM

Reference: ChEMBL document CHEMBL4825671, “Design, synthesis and biological evaluation of novel FXIa inhibitors with 2-phenyl-1H-imidazole-5-carboxamide moiety as P1 fragment” (Eur J Med Chem, 2021)
